Laboratory results: ChEMBL document CHEMBL3774321, “Systematic diversification of benzylidene heterocycles yields novel inhibitor scaffolds selective for Dyrk1A, Clk1 and CK2” (Eur J Med Chem, 2016)
Activity calls are given as the source filed them. The calls are words filed in the database; no cut-off is given here.

Columns and labels:
[1] = biological target: T1, Serine/threonine-protein kinase haspin (Homo sapiens) (UniProt Q8TF76); assay: Inhibition of Haspin (unknown origin) at 5 uM relative to control
T1 sequence (whole entry): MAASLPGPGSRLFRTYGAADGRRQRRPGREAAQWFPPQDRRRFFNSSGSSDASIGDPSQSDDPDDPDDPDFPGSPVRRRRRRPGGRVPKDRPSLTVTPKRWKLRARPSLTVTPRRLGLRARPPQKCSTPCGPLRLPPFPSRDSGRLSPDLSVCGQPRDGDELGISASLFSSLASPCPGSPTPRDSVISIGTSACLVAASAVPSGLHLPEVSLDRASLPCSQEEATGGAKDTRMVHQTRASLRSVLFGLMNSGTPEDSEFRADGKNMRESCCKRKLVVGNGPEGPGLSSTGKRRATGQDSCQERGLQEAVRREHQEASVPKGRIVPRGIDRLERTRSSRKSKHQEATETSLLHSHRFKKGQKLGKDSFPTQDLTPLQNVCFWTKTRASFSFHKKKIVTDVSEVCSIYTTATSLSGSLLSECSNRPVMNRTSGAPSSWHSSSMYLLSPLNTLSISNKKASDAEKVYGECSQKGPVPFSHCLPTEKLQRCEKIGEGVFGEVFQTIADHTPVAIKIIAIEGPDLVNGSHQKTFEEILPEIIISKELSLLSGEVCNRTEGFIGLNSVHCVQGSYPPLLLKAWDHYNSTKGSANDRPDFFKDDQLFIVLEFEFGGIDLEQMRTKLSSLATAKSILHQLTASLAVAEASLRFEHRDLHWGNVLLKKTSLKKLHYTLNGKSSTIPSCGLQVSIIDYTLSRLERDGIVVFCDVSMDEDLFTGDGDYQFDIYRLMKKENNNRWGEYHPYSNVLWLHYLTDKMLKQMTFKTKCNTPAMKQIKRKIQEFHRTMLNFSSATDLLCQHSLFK

[2] = biological target: Serine/threonine-protein kinase pim-1 (Homo sapiens, UniProt P11309); assay: Inhibition of PIM1 (unknown origin) at 5 uM relative to control
Sequence of Serine/threonine-protein kinase pim-1 (P11309 whole entry, looked up, canonical isoform): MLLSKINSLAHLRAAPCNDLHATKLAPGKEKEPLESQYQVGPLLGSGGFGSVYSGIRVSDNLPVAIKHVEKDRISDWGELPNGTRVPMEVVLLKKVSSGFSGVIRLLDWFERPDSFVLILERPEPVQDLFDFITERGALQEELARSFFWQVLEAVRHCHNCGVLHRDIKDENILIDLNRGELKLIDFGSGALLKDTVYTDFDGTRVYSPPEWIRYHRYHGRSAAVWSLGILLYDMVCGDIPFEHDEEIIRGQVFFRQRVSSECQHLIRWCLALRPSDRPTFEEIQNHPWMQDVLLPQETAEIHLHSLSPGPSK

[3] = biological target: T2, Phosphatidylinositol 4,5-bisphosphate 3-kinase catalytic subunit delta isoform (Homo sapiens) (UniProt O00329); assay: Inhibition of PI3K p110delta (unknown origin) at 5 uM relative to control
T2 sequence (whole entry): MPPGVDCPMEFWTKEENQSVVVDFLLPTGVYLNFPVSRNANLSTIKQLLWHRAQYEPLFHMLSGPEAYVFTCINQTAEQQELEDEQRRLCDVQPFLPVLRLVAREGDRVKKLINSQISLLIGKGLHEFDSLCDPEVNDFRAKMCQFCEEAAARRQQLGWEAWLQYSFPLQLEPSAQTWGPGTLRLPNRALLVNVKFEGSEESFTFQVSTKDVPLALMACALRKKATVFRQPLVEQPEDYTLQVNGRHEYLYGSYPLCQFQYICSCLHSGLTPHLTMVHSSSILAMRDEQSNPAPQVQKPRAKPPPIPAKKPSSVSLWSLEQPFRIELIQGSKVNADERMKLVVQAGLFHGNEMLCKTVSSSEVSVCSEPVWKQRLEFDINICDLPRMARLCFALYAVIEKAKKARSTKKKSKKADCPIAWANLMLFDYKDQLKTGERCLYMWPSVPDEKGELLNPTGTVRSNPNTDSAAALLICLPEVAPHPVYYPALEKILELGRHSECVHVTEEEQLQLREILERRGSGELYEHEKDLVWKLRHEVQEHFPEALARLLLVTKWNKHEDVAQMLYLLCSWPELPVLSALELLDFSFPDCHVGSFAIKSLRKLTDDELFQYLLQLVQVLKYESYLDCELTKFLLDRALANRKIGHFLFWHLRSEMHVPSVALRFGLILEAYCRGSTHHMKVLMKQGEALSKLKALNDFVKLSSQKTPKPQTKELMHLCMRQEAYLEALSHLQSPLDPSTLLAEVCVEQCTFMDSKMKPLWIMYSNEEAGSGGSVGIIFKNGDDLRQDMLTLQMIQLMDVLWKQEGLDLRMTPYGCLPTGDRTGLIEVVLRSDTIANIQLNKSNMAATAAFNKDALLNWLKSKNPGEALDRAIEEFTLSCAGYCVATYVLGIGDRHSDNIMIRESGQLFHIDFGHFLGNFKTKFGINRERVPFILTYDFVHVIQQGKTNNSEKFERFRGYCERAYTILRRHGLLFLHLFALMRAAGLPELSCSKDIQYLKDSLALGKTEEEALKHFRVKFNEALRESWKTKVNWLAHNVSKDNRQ

[4] = biological target: Phosphatidylinositol 4-phosphate 3-kinase C2 domain-containing subunit beta (Homo sapiens) (UniProt O00750); assay: Inhibition of PI3K-C2beta (unknown origin) at 5 uM relative to control
Sequence of Phosphatidylinositol 4-phosphate 3-kinase C2 domain-containing subunit beta (Homo sapiens) (O00750 whole entry, the tested form may be a part, canonical isoform): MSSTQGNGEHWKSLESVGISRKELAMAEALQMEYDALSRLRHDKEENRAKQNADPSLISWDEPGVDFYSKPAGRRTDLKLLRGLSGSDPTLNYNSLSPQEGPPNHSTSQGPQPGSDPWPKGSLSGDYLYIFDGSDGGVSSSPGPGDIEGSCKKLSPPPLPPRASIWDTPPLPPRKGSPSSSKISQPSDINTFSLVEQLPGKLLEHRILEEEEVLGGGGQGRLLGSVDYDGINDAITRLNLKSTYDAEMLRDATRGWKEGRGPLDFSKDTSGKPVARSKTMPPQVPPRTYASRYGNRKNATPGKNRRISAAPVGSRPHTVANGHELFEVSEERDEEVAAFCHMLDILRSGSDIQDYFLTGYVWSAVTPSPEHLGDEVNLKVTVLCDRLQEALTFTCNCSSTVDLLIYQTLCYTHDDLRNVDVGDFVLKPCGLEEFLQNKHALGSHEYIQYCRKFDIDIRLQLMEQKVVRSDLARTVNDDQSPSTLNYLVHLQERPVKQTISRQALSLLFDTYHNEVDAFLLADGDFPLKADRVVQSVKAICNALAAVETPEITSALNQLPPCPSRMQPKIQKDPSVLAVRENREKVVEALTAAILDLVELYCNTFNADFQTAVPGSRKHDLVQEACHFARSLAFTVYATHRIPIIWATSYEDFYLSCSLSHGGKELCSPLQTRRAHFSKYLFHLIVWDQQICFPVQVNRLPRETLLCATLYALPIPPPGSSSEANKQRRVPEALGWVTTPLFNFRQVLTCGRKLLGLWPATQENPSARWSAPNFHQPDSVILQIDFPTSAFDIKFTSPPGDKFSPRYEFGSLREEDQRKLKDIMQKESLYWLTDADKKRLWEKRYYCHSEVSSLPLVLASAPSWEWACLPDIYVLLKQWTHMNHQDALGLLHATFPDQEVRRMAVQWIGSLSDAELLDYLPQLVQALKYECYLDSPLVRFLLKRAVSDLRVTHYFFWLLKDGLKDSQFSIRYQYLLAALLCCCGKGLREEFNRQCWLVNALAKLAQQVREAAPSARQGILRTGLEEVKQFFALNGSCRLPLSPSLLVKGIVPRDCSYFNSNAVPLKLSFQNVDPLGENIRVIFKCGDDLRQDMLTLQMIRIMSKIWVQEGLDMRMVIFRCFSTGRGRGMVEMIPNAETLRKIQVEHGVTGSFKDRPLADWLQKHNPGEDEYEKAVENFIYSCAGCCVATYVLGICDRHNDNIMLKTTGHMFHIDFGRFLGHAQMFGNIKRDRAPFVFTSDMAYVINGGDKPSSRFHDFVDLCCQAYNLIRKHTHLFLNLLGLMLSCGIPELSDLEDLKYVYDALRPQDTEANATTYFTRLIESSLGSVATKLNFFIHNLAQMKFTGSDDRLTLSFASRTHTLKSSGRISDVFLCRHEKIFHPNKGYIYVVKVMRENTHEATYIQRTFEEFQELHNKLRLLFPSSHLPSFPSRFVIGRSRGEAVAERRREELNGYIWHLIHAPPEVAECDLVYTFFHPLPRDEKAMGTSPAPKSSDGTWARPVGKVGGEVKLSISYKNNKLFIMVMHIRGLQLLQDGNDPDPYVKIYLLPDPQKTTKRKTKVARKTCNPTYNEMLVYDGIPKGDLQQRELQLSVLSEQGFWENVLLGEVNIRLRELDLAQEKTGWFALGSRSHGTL

[5] = biological target: Phosphatidylinositol 4,5-bisphosphate 3-kinase catalytic subunit delta isoform (Homo sapiens, UniProt O00329); assay: Inhibition of PI3K p110delta (unknown origin)
[6] = biological target: Homeodomain-interacting protein kinase 1 (Homo sapiens) (UniProt Q86Z02); assay: Inhibition of recombinant human N-terminal GST-tagged HIPK1 expressed in baculovirus expression system at 5 uM by lantha screen kinase binding assay relative to control
Sequence of Homeodomain-interacting protein kinase 1 (Homo sapiens) (Q86Z02 whole entry, looked up): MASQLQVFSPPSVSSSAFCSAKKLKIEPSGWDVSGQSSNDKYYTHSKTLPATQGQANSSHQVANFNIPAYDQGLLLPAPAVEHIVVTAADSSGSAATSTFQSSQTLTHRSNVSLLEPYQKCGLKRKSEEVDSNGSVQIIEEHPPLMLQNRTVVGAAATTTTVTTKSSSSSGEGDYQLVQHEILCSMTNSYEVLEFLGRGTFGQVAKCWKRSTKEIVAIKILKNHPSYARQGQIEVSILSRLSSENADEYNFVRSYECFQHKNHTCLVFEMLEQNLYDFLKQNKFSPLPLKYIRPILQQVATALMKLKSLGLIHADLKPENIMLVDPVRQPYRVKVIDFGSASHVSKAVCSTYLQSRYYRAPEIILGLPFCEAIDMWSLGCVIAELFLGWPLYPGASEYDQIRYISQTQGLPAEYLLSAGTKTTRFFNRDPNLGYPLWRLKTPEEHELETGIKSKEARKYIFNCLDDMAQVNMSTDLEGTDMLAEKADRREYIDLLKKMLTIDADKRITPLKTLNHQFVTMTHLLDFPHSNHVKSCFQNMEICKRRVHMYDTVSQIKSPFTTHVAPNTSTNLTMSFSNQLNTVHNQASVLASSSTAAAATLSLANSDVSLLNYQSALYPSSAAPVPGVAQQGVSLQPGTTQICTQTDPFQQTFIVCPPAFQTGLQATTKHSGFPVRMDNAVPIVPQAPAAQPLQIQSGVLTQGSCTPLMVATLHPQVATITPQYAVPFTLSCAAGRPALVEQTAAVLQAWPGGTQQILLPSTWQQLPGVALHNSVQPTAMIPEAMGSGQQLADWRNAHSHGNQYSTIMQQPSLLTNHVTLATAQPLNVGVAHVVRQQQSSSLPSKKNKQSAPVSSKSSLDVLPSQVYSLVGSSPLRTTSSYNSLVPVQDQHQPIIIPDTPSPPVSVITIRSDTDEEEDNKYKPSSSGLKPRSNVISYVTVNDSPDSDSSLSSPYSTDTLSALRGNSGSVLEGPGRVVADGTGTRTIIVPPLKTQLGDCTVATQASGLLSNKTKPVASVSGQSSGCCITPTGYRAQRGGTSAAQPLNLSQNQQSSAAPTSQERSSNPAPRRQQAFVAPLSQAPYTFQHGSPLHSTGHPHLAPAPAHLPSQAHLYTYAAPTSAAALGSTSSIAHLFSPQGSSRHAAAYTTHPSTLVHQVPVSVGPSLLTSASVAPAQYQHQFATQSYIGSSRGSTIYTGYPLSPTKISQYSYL
Outline: (§1)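 Binding-displacement format: the compound competes with an Alexa Fluor-conjugated tracer for binding to the kinase ATP site, rather than a peptide phosphorylation read-out.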

[7] = biological target: Proto-oncogene tyrosine-protein kinase ROS (Homo sapiens) (UniProt P08922); assay: Inhibition of recombinant human GST-tagged ROS1 expressed in baculovirus expression system at 5 uM by lantha screen kinase binding assay relative to control; outline: as §1
[8] = biological target: Dual specificity protein kinase CLK4 (Homo sapiens, UniProt Q9HAZ1); assay: Inhibition of full length recombinant human GST-tagged CLK4 expressed in baculovirus expression system by lantha screen kinase binding assay
Sequence of Dual specificity protein kinase CLK4 (Q9HAZ1 whole entry): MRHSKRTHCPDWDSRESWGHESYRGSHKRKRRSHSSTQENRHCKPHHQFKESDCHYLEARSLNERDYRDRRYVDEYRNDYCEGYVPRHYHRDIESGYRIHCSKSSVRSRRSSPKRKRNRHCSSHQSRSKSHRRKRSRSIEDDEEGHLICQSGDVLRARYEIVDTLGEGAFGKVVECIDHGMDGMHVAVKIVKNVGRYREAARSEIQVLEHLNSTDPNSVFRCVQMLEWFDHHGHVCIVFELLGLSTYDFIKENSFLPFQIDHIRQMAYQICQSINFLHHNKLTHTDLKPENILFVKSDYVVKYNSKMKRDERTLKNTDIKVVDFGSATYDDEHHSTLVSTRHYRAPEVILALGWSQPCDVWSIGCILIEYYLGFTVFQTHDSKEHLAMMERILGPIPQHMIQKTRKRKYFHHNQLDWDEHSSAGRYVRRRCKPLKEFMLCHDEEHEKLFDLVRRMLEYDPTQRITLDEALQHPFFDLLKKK
Outline: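 LanthaScreen binding format: test compound competes with an Alexa Fluor-conjugated tracer for the ATP site. IC50 derived from this displacement, not from peptide phosphorylation.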

[9] = biological target: T1, Serine/threonine-protein kinase haspin (Homo sapiens); assay: Inhibition of Haspin (unknown origin) at 1 uM relative to control
Outline: (§2)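 Single-point screen at 1 μM compound. Percent inhibition is the mean of two separate measurements, each run in duplicate.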

[10] = biological target: Serine/threonine-protein kinase haspin (Homo sapiens, UniProt Q8TF76); assay: Inhibition of Haspin (unknown origin)
Outline: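 Calculated from means of duplicates differing by less than 7%.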

[11] = biological target: T2, Phosphatidylinositol 4,5-bisphosphate 3-kinase catalytic subunit delta isoform (Homo sapiens); settings: 1 uM
[12] = Growth inhibition of human U87MG cells after 4 days by MTT assay; format: functional, cell-based, U-87MG ATCC; settings: U-87 MG, 96 h
[13] = biological target: Phosphatidylinositol 4-phosphate 3-kinase C2 domain-containing subunit beta (Homo sapiens) (UniProt O00750); assay: Inhibition of PI3K-C2beta (unknown origin) at 1 uM relative to control; outline: as §2
[14] = biological target: cAMP-dependent protein kinase catalytic subunit alpha (Homo sapiens) (UniProt P17612); assay: Inhibition of recombinant human His-tagged PRKACA expressed in Escherichia coli at 1 uM by lantha screen kinase binding assay relative to control; outline: as §1
[15] = biological target: Receptor-interacting serine/threonine-protein kinase 2 (Homo sapiens) (UniProt O43353); assay: Inhibition of recombinant human His-tagged RIPK2 expressed in baculovirus expression system at 1 uM by lantha screen kinase binding assay relative to control; outline: as §1
Sequence of Receptor-interacting serine/threonine-protein kinase 2 (Homo sapiens) (O43353 whole entry): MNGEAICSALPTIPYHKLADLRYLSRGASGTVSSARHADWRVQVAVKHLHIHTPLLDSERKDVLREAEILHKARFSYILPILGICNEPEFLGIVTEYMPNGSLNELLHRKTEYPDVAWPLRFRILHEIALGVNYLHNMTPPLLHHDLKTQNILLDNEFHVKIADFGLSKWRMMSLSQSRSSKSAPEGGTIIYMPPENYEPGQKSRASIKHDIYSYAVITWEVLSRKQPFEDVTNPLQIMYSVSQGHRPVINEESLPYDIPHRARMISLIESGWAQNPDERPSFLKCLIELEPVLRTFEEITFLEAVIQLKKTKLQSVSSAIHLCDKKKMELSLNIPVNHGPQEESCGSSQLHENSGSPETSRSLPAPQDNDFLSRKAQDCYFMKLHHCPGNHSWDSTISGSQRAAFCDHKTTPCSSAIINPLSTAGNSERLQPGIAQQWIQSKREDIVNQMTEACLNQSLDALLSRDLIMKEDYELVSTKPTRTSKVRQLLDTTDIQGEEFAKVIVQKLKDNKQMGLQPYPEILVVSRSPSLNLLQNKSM

| inhibition [1] [%] | inhibition [2] [%] | inhibition [3] [%] | inhibition [4] [%] | IC50 [5] [nM] | inhibition [6] | inhibition [7] | IC50 [8] [nM] | inhibition [9] [%] | IC50 [10] [nM] | inhibition [11] [%] | inhibition [13] [%] | inhibition [14] | inhibition [15] [%] | SMILES | IC50 [12] [nM] |
| --- | --- | --- | --- | --- | --- | --- | --- | --- | --- | --- | --- | --- | --- | --- | --- |
| 43 | 19 | 73 | 8 | – | – | – | – | – | – | – | – | – | – | CC1C/C(=C\c2ccc3c(c2)CCO3)C(=O)O1 (stereo not given) | – |
| – | – | – | – | 12.4 | inactive | inactive | 31.8 | 93 | 255 | 90 | 56 | – | – | O=C1NC(=S)S/C1=C\c1ccc2ncsc2c1 | 560 |
| 75 | – | 77 | 13 | – | – | – | – | – | – | – | – | – | – | O=C1OCC/C1=C\c1ccc2ncsc2c1 | – |
| – | – | – | – | 16.1 | – | – | 17.8 | 93 | 259 | 97 | 62 | inactive | 83 | O=C1NC(=S)S/C1=C\c1ccc2ncccc2c1 | 200 |
